FGF22 binding: binders of recombinant human FGF22 by thermal shift; AID 651658; activity (Tm shift, normalised), % at 9.99 µM; Q9HCT0; SYPRO orange fluorescence; percent of sucrose octasulfate shift, DMSO zero; hit rate 1.5% among 340,000;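 active = mean Tm shift, scaled 0 neutral to 100 positive control, at about 1.3% or above, every replicate too, limit read from the data; inconclusive = no clear call, values can overlap the other calls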
Target sequence (Q9HCT0 whole entry, looked up): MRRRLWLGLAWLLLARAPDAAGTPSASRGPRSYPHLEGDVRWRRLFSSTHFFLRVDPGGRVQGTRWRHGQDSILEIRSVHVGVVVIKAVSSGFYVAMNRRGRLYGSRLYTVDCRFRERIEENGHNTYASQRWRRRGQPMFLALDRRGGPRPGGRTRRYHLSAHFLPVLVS
miR122 inh: inhibitors of miR-122 in Huh7 cells | activation (reporter increase), % at 12.5 µM | AID 602342 | Huh7 miR-122 Renilla luciferase sensor, 48 h; neutral wells = 0, positive control = 100 | hit rate 0.3% among 340,000;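 active = mean replicate activation score at least 90 and every replicate individually at or above 90; inconclusive = only one of the two criteria met; inactive = neither criterion met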;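 also: higher luciferase means less miR-122 activity so hits act as miR-122 inhibitors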
S100A4 MyoIIA: S100A4-myosin IIA interaction inhibition. P26447. S100A4/TAMRA-MyoIIA peptide fluorescence polarization. inhibition, % at 10.7 µM. hit rate 0.14% among 360,000;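 active = mean inhibition of at least 70% across replicates, with every replicate also reaching that level; inconclusive = mean inhibition reaches 70% but some replicates fall short; inactive = mean inhibition below 70%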
Target sequence (P26447 whole entry, looked up): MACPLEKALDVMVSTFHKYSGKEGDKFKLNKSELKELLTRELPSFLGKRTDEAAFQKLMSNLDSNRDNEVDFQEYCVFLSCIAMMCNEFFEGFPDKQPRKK
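Material: human S100A4 monomer with TAMRA-labelled myosin IIA peptide; buffer or medium: HEPES pH 7.2 with CaCl2, KCl, NaCl, DTT, Triton; compound dosing: one concentration per compound; schedule: 5 min incubation before reading; benchmarks: neutral control DMSO, positive control TFP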
SIRT5 inh: sirtuin-5 (human) deacylase inhibition; hit rate 1.1% among 330,000; inhibition, % at 15 µM; AID 652115; Purified SirT5, succinyl-peptide AMC, trypsin-coupled fluorescence; in the data active = inhibition above about 15%; inconclusive = no clear call, values can overlap the other calls
Target sequence (Q9NXA8 whole entry, looked up): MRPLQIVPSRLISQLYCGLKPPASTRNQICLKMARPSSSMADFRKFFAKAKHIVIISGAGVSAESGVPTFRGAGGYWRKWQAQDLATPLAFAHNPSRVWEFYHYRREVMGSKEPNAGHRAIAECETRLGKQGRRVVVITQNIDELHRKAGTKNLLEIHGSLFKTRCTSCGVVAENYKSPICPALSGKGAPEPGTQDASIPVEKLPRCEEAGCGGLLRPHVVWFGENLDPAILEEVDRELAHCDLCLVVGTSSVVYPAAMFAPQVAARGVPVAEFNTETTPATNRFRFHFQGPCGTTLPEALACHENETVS
E-selectin induc: induces E-selectin expression in human endothelial cells | hit rate 0.37% among 260,000 | HUVEC E-selectin immunofluorescence imaging; normalized: neutral wells 0, TNF-alpha wells 100 | AID 686992 | activation, % at 7.58 µM | P16581;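 active = mean E-selectin-positive cell signal at least 10% of the positive control, reached in at least 60% of replicates, without over 20% cell loss; inconclusive = no rule given, readout overlaps actives, possibly toxicity-flagged; inactive = the rest, including those meeting only one limit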
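assay system = HUVEC, human umbilical vein endothelial cells | input = 3,000 HUVEC seeded per well | medium = EGM-2 growth medium on 0.1% gelatin-coated wells | dosing = one compound dose added by pin transfer | signal = immunofluorescence imaging | read-out basis = % PE-positive cells | control set = TNF-alpha, DMSO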
Hits are given with their value; i = inactive; ? = inconclusive; nt = not tested or not shown; ! = not active in a repeat; [ ] = dose if it differs, or a comment. The list is not random: actives were taken first. Their share in the collection is about 2.5%.

SMILES	FGF22 binding	miR122 inh	S100A4 MyoIIA	SIRT5 inh	E-selectin induc
CNC[C@@H]1Oc2ccc(NS(=O)(=O)c3ccc(F)cc3)cc2CC(=O)N([C@@H](C)CO)C[C@@H]1C	i	i	i	i	i
COc1ccc(NC(=O)CCC(=O)c2cccs2)cc1S(=O)(=O)Nc1ccc(Cl)cc1	i	322	i	i	i
CNC[C@@H]1Oc2ccc(NC(=O)CCN3CCOCC3)cc2C(=O)N([C@@H](C)CO)C[C@H]1C	nt	i	i	i	i
COc1cccc(NC(=O)c2cccc(NC(=O)c3ccco3)c2)c1	43	i	i	nt	i
Nc1ccc(C(=O)O)c(O)c1	i	i	i	15!	i
CCN1C(=O)c2cccc3c(S(=O)(=O)Nc4ncccc4C)ccc1c23	nt	96	nt	nt	nt
C[C@@H]1CCCCO[C@H](CN(C)S(=O)(=O)c2ccc(Cl)cc2)[C@H](C)CN([C@@H](C)CO)C(=O)c2cc(NC(=O)Nc3ccccc3)ccc2O1	i	i	i	i	i
C[C@@H]1CN([C@@H](C)CO)S(=O)(=O)c2ccc(C#Cc3ccncc3)cc2O[C@H]1CN(C)C(=O)Nc1ccc2c(c1)OCO2	i	i	i	i	nt
C[C@@H]1CN([C@@H](C)CO)C(=O)c2cc(NS(=O)(=O)c3cccs3)ccc2O[C@@H]1CN(C)S(C)(=O)=O	i	i	i	i	153.9
Cc1cc(C)c2nc(N3C(=O)C(O)=C(C(=O)c4ccco4)C3c3cccc(O)c3)sc2c1 (stereo not given)	nt	i	i	16.6	nt
Cc1[nH]c(C)c(S(=O)(=O)N2CCN(c3ccccc3)CC2)c1C(=O)N1CCCC1	i	nt	i	i	nt
C[C@H](CO)N1C[C@H](C)[C@H](CN(C)S(=O)(=O)c2cccs2)Oc2ncc(/C=C/c3ccccc3)cc2C1=O	i	nt	i	i	i
Cc1ccc(S(=O)(=O)Nc2ccc3c(c2)C(=O)N([C@@H](C)CO)C[C@@H](C)[C@@H](CN(C)Cc2ccc(Cl)c(Cl)c2)OCCCC[C@@H](C)O3)cc1	nt	i	?	17	nt
CCOC(=O)c1sc(-c2ccc(Br)cc2)cc1N	i	i	i	i	nt
C[C@@H]1CN([C@@H](C)CO)C(=O)c2ccccc2-c2ccccc2CO[C@H]1CN(C)C(=O)Nc1cccc(Cl)c1Cl	nt	nt	i	nt	i
COc1ccc2c3c(n(C)c2c1)[C@@H](CO)N(CC1CCCCC1)CC31CCN(C(C)=O)CC1	i	nt	i	i	i
COc1ccc(C#Cc2ccc3c(c2)[C@@H]2[C@@H](CCN2C(=O)C2CCCCC2)[C@@H](CO)N3)cc1	nt	i	nt	nt	i
O=C(c1ccccn1)N1CC(=O)N2[C@H](C1)[C@H](c1ccc(C#CC3CCCC3)cc1)[C@@H]2CO	i	nt	i	i	i
COC(=O)C1=C(C(=O)OC)[C@@H]2Nc3ccccc3[C@@]23C[C@@H](C(=O)OC)N(C(=O)CC(C)C)C3=N1	i	i	i	21.3	i
COc1ccc(NC(=O)N(C)C[C@H]2Oc3ccc(N(C)C)cc3CC(=O)N([C@@H](C)CO)C[C@@H]2C)cc1	i	i	i	i	i
CCN(CCn1cccn1)C(=O)CCc1nnc(CCc2ccccc2OC)o1	44	i	i	i	nt
O=C(C[C@H]1CC[C@H]2NC[C@H](O)COC[C@@H]2O1)NCCN1CCCCC1	i	i	115	i	i
CC1(C)Cc2ccccc2-c2nc3n(c(=O)c21)CCS3	i	i	i	i	77.4
C[C@H]1CN([C@@H](C)CO)C(=O)c2cc(NS(C)(=O)=O)ccc2O[C@H]1CN(C)C(=O)Nc1ccc2c(c1)OCO2	i	i	i	i	i
COc1ccc(NS(=O)(=O)c2ccc(S(=O)(=O)N3CCCC3)cc2)cc1Cl	nt	i	i	i	nt
SMILES	FGF22 binding	miR122 inh	S100A4 MyoIIA	SIRT5 inh	E-selectin induc
Cc1ccc(NC(=O)CC(NCC2CCCO2)C(=O)O)cc1C (stereo not given)	43	i	i	i	nt
O=C(/C=C/c1ccco1)Nc1cccc(C(=O)Nc2ccccc2C(=O)O)c1	i	i	i	21.1	nt
Cc1cccc(C)c1NC(=O)N1CC=CCC1	nt	i	i	i	i
Cn1cnc(CCNC(=O)C[C@@H]2CC[C@H]3[C@@H](COC[C@H](O)CN3C(=O)C3CC3)O2)c1	i	i	i	i	i
COCC#Cc1ccc([C@H]2[C@@H](CO)N3CCCCN(C(=O)CN(C)C)C[C@H]23)cc1	nt	i	nt	nt	i
O=C(c1ccc2c(c1)OCO2)N1CC2(C1)[C@@H](c1ccccc1)[C@@H](CO)N2C(=O)C1CCC1	i	nt	i	i	i
C[C@H](CO)N1C[C@H](C)[C@@H](CN(C)Cc2ccc(Cl)c(Cl)c2)Oc2c(NS(=O)(=O)c3ccccc3)cccc2C1=O	i	106![16.7 µM]	i	i	nt
O=C(Cc1ccc(Cl)c(Cl)c1)Nc1cccc2ncccc12	43.0	i	i	i	i
CC1(C)CC(NC(=O)C2CCC(=O)N(C3CC3)C2)CC(C)(C)C1 (stereo not given)	i	i	i	36.1	i
CCOC(=O)c1c(NC(=O)/C=C/C(=O)O)sc(C)c1-c1ccc(C(C)(C)C)cc1	1.7	nt	i	i	i
O=C(NCCc1cccs1)c1ccc(CS(=O)Cc2cccc(Cl)c2)o1 (stereo not given)	43.1	nt	i	nt	i
COc1ccc(C(=O)NCCc2c[nH]c3ccccc23)cc1	i	nt	i	i	nt
N#Cc1cccc(-c2ccc([C@@H]3[C@@H](CO)N4CCCCN(S(=O)(=O)c5ccccc5)C[C@@H]34)cc2)c1	i	i	nt	i	i
Cc1[nH]c2ccc(F)cc2c1CCN(Cc1cccnc1)C(=S)Nc1cccc(F)c1	43.5	nt	i	i	nt
CC(C)NC(=O)NCC[C@H]1CC[C@@H](NS(=O)(=O)c2ccccc2)[C@@H](CO)O1	nt	nt	i	i	i
C=CCS(=O)(=O)N1CCCC(N(C)CCc2ccc(OC)c(OC)c2)C1 (stereo not given)	i	i	i	i	i
O=C(C[C@H]1C=C[C@H](NS(=O)(=O)c2ccccc2)[C@H](CO)O1)N1CCc2ccccc2C1	nt	nt	i	i	i
C[C@H]1CN([C@@H](C)CO)C(=O)c2cc(/C=C/c3ccccc3)cnc2O[C@H]1CN(C)C(=O)C1CC1	nt	i	nt	nt	i
COc1ccc(NC(=O)N[C@H]2CC[C@H](CCNC(=O)CCN3CCCCC3)O[C@H]2CO)cc1	i	i	i	i	i
C/C=C/c1ccc2c(c1)O[C@H](CN(C)Cc1ccccc1)[C@@H](C)CN([C@@H](C)CO)S2(=O)=O	i	i	i	18.0	i
O=C(C[C@@H]1CC[C@@H]2[C@H](COC[C@@H](O)CN2Cc2nccs2)O1)NCc1ccccc1F	i	i	i	i	i
CO[C@H]1CN(C)C(=O)c2cc(NC(=O)c3ccc(-c4ccccc4)cc3)ccc2OC[C@@H](C)NC[C@@H]1C	i	nt	i	103	i
CC(C)(O)C#Cc1ccc([C@H]2[C@H](CO)N3CCCCN(C(=O)c4ccc(F)cc4)C[C@@H]23)cc1	i	i	104.4	i	i
O=C(CN1CCOCC1)N1CCCCN2[C@H](C1)[C@H](c1ccc(-c3ccccc3)cc1)[C@@H]2CO	i	i	i	21.3	i
COCC(=O)N1C[C@@H]2[C@H](c3ccccc31)[C@H](CO)N2Cc1cc(F)ccc1F	nt	i	i	20.4	i
Cc1cc(=O)oc2cc(OC(C)C(=O)NCC3CCCO3)ccc12 (stereo not given)	43.5	nt	i	i	i

High-throughput results: PubChem BioAssay, Broad Institute
